Test results as given in ChEMBL document CHEMBL2086252, “Syntheses and evaluation of anticonvulsant activity of novel branched alkyl carbamates” (J Med Chem, 2012).
The source made the active and inactive calls. No cut-off for these calls is given here.

Legend:
Mus musculus [1] = experiment: Protective index, ratio of TD50 for ip dosed albino CF1 mouse by rotarod test to ED50 for ip dosed albino CF1 mouse by maximal electroshock seizures test; assay type: functional
Outline: (§1)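 Protective index calculated as TD50/ED50, with TD50 and ED50 taken from the same species and dosing route.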

Rattus norvegicus [2] = experiment: Anticonvulsant activity in po dosed Sprague-Dawley albino rat assessed as protection against subcutaneous metrazol-induced seizures; assay type: functional
Outline: (§2)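 Quantitative testing: rats dosed orally or ip in MES and scMet tests, and mice dosed ip, including the 6 Hz (32 mA) psychomotor seizure test. ED50 and TD50 were reported in mg/kg with ranges in parentheses. Protective index was calculated as TD50/ED50.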

Mus musculus [3] = experiment: Protective index, ratio of TD50 for ip dosed albino CF1 mouse by rotarod test to ED50 for ip dosed albino CF1 mouse by subcutaneous metrazol seizures test; assay type: functional; outline: as §1
Rattus norvegicus [4] = experiment: Anticonvulsant activity in Sprague-Dawley albino rat assessed as protection against maximal electroshock-induced seizures at 30 mg/kg, po after 1 hr; assay type: functional, organism-based; set-up: dose 30 mg/kg
Outline: (§3)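 Rats dosed orally. Anti-MES protection was scored as animals protected over animals tested at each time after dosing. Neurotoxicity was scored as motor impairment or sedation, as animals affected over animals tested.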

Rattus norvegicus [5] = experiment: Protective index, ratio of TD50 for po dosed Sprague-Dawley albino rat by rotarod test to ED50 for po dosed Sprague-Dawley albino rat by maximal electroshock seizures test; assay type: functional; outline: as §1
Mus musculus [6] = experiment: Neurotoxicity in albino CF1 mouse assessed as minimal motor impairment at 300 mg/kg, ip after 4 hrs by rotarod test; assay type: toxicity, organism-based; set-up: dose 300 mg/kg, route intraperitoneal; conditions: in vivo
Outline: (§4)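 Mice dosed ip at 30, 100 or 300 mg/kg, then tested 0.5 h and 4 h after administration in the MES or scMet test. Protection was recorded as animals protected over animals tested. Neurotoxicity was recorded as motor impairment or sedation, as animals affected over animals tested.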

Mus musculus [7] = experiment: Anticonvulsant activity in ip dosed albino CF1 mouse assessed as protection against subcutaneous metrazol-induced seizures; assay type: functional; outline: as §2
Rattus norvegicus [8] = experiment: Anticonvulsant activity in Sprague-Dawley albino rat assessed as protection against maximal electroshock-induced seizures at 30 mg/kg, po after 2 hrs; assay type: functional, organism-based; set-up: dose 30 mg/kg; outline: as §3
Mus musculus [9] = experiment: Anticonvulsant activity in albino CF1 mouse assessed as protection against maximal electroshock-induced seizures at 300 mg/kg, ip after 4 hrs; assay type: functional, organism-based; set-up: dose 300 mg/kg; outline: as §4
Rattus norvegicus [10] = experiment: Protective index, ratio of TD50 for ip dosed Sprague-Dawley albino rat by rotarod test to ED50 for ip dosed Sprague-Dawley albino rat by maximal electroshock seizures test; assay type: functional; outline: as §1
Mus musculus [11] = experiment: Anticonvulsant activity in ip dosed albino CF-1 mouse assessed as protection against 6 Hz psychomotor seizure; assay type: functional; conditions: albino CF-1, ip; outline: as §2
Mus musculus [12] = experiment: Neurotoxicity in albino CF1 mouse assessed as minimal motor impairment at 100 mg/kg, ip after 0.5 hrs by rotarod test; assay type: toxicity, organism-based; set-up: dose 100 mg/kg, route intraperitoneal; conditions: in vivo; outline: as §4
[13] = Neurotoxicity in ip dosed albino CF1 mouse assessed as minimal motor impairment by rotarod test; assay type: toxicity, organism-based; conditions: in vivo; outline: as §2
Rattus norvegicus [14] = experiment: Anticonvulsant activity in po dosed Sprague-Dawley albino rat assessed as protection against maximal electroshock-induced seizures; assay type: functional; outline: as §2
Rattus norvegicus [15] = experiment: Anticonvulsant activity in Sprague-Dawley albino rat assessed as protection against maximal electroshock-induced seizures at 30 mg/kg, po after 30 mins; assay type: functional, organism-based; set-up: dose 30 mg/kg; outline: as §3
Rattus norvegicus [16] = experiment: Neurotoxicity in pilocarpine-induced status epilepticus Sprague-Dawley albino rat model assessed as minimal motor impairment at 100 mg/kg, ip after 0.5 hrs by rotarod test; assay type: toxicity, organism-based; set-up: dose 100 mg/kg, route intraperitoneal; conditions: in vivo
[17] = Neurotoxicity in po dosed Sprague-Dawley albino rat assessed as minimal motor impairment by rotarod test; assay type: toxicity, organism-based; conditions: in vivo
Outline: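 Rats dosed orally; 4 rats per time point after dosing. Neurotoxicity was scored as motor impairment or sedation and reported as number of animals affected over number tested.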

CCC(COC(N)=O)C(C)C (racemic)
Ratio TD50/ED50 (Mus musculus [1]): 1.5
ED50 (Rattus norvegicus [2]): 35 mg/kg
Ratio TD50/ED50 (Mus musculus [3]): 2.9
Activity (Rattus norvegicus [4]): inactive
Ratio TD50/ED50 (Rattus norvegicus [5]): 7.8
Activity (Mus musculus [6]): Non-toxic
ED50 (Mus musculus [7]): 120 mg/kg
Activity (Rattus norvegicus [8]): inactive
Activity (Mus musculus [9]): inactive
Ratio TD50/ED50 (Rattus norvegicus [10]): 3.6
ED50 (Mus musculus [11]): 33 mg/kg
Activity (Mus musculus [12]): Non-toxic
TD50 [13]: 157 mg/kg
ED50 (Rattus norvegicus [14]): 64 mg/kg
Activity (Rattus norvegicus [15]): inactive
Activity (Rattus norvegicus [16]): Toxic
TD50 [17]: > 500 mg/kg
